Measured values taken from ChEMBL document CHEMBL4513216, “Probing the Open Global Health Chemical Diversity Library for Multistage-Active Starting Points for Next-Generation Antimalarials” (ACS Infect Dis, 2020).

experiment: Toxicity liver stage against HepG2, at 10uM; type: cell-based; design: test concentration 10 uM, cell line HepG2-A16-CD81EGFP; settings: human, HepG2-A16-CD81EGFP cells; read-out: INHIBITION
Method in brief: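 Uninfected HepG2-A16-CD81EGFP cells, 3 × 10^3 per well, 1536-well, plated on prespotted compound at 10 μM final, parasite-free screening media added to match infected plates; puromycin 10 μM positive, DMSO 0.5% negative; run in parallel with 48 h PbLuc assay at 37 °C, 5% CO2; viability by CellTiter-Glo luminescence, normalized to controls.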

| SMILES | cytotoxicity at 10 µM |
| --- | --- |
| CCC1(CC)Cc2ccccc2-c2nc(NCCO)[nH]c(=O)c21 | -7.17% |
| CC(C)(C)CN1CCOC[C@H]1c1nc(-c2cccc(F)c2)c[nH]1 | -3.79% |
| CC(=O)Nc1ccc(OCc2noc(C(=O)N3CCCCCC3)n2)cc1 | -23% |
| Cc1ccc(NC(=O)Cn2ncc(SCC(N)=O)c(Cl)c2=O)c(F)c1 | -7.21% |
| O=C(Nc1nc2c(s1)CN(S(=O)(=O)C1CC1)CC2)Nc1ccccc1F | -1.34% |
| O=C(NCCn1ccc(-c2ccncc2)n1)c1ccc2c(c1)OCO2 | 6.03% |
| O=C1[C@H]2CN(c3ncccn3)C[C@H]2CN1CC1CC1 | 4.41% |
| CN1CCCC(c2cccc(-c3cccc(Cl)c3)n2)C1 (stereo not given) | -9.58% |
| Cc1cccc(Nc2cccc(C3CCCN(Cc4ncc[nH]4)C3)n2)n1 (stereo not given) | -24.1% |
| Cc1ccc(S(=O)(=O)N2C[C@H]3C[C@H](NC(=O)c4cc[nH]n4)[C@H]3C2)cc1 | 81.4% |
| CCCN1CCN(C(=O)c2cccnc2)CC1 | -48.5% |
| CNC(=O)Cc1ccc(NC(=O)NCc2ncc(C)s2)cc1 | 7.34% |
| CC(Cn1cncn1)NC(=O)NCC(C)(C)c1ccc(F)cc1 (stereo not given) | 13.6% |
| Cc1csc(C2(NC(=O)NCCN3CCOCC3)CCCC2)n1 | -3.55% |
| CCCc1ncc(C(=O)N2CCOc3ncccc32)s1 | 11.6% |
| COCCNc1ccccc1CNC(=O)NCc1ccc(C)s1 | 4.38% |
| COc1ccc(-n2cnnc2SCC(=O)NC(C)C)cn1 | 14% |
| Cc1ccc(N2CCCC(NCCS(C)(=O)=O)C2)nn1 (stereo not given) | -5.26% |
| Fc1ccc(CNCCn2cccn2)c(Cl)c1 | -1.26% |
| Cc1nc(C)c(C(=O)NCCOc2ccc(C(F)(F)F)cn2)o1 | 2.42% |
| Cc1ccsc1CNC(=O)Nc1ccn(CCN2CCOCC2)n1 | 8.28% |
| CC(=O)N1CCN(C2CCc3ccccc32)CC1 (stereo not given) | -44.7% |
| O=C(CCc1ccco1)NS(=O)(=O)Cc1ccon1 | 9.99% |

| SMILES | cytotoxicity at 10 µM |
| --- | --- |
| Cc1cc(Br)cnc1NCCN1CCC(N(C)C)CC1 | -10.6% |
| O=C(c1cscn1)N1C[C@H]2CCC[C@@]2(COCc2ccccn2)C1 | -103% |
| COc1cccc(CC(=O)N2CCc3ncnc(NCCO)c3CC2)c1 | -4.12% |
| CCCn1nc(C)c(CN2CC3(CCOC3)CCC2=O)c1C (stereo not given) | 4.28% |
| CN1CCC(Cc2nc(-c3ccnn3C)n(Cc3ccccc3)n2)CC1 | 44.1% |
| c1cc(CN2CCC(c3nnc4n3CCCCC4)CC2)c2nonc2c1 | -1.08% |
| CC(C)c1nccn1C(C)C(=O)N1CCN(c2ccccc2Cl)CC1 (stereo not given) | 3.54% |
| Cc1cccc(N2CCC(N3CCC4(CN(C)C(=O)O4)C3)CC2)c1C (stereo not given) | -11.8% |
| CCc1cnc(N)nc1NCCCn1cc(Cl)cn1 | 3.5% |
| CN1CCN([C@H]2CCN(C(=O)c3cc(Cl)cn3C)C[C@H]2CCCO)CC1 | 0.174% |
| CCN(C)S(=O)(=O)N[C@H]1CN(c2ccc(F)cn2)C[C@@H]1C(C)C | 10.8% |
| COCCN1CCC(CN(C)c2nc3c(s2)c(C)nn3C)CC1 | 0.992% |
| C1Cc2nc(CCNc3nc(C4CC4)nc4c3CCNCC4)sc2C1 | -10.4% |
| CCOCCCn1c(NC(=O)c2cc(C)on2)nc2ccccc21 | -31.3% |
| Cc1nn(C)c(N(C)C)c1CNCCC(=O)NC1CCCC1 | -3.37% |
| CCCc1noc(CCCC(=O)N2CCCC2c2cnn(C)c2)n1 (stereo not given) | 6.32% |
| Cc1cn2c(n1)CCC(NC(=O)c1[nH]nc(C)c1Br)C2 (stereo not given) | -17.6% |
| CCN(Cc1nc2c(cnn2C)c(=O)[nH]1)c1cc(C)cc(C)c1 | -5.83% |
| COCCc1noc(CN2CCCC2Cn2nc(C)nc2C)n1 (stereo not given) | -1.39% |
| c1cnnc(N2CCCC2CNc2ncnc3ccccc23)c1 (stereo not given) | 2.33% |
| COc1ccc(CN2C[C@@H]3CN(Cc4cccnc4)CCO[C@@H]3C2)cc1 | 10.3% |
| CC(C)COC1CC2(CCN(C(=O)Cc3ccccn3)CC2)C1 | -113% |
